Assay [1] is described as follows: Her2 expression decrease, cell viability multiplex – SKBR3 breast tumor cells, AlphaScreen, ATP viability, primary screen (AID 461;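 active = Her2 level under about 52% in both replicate screens, with viability over 70% of control, limit read from the data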;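 as to Her2 level: lower value means less Her2 protein in the cells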;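 as to viability: percent of carrier control wells set as 100% viability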). The settings on record: SKBR3 Her2 protein level, 18-24 h, measured here: SKBR3 viability, ATP luminescence, at 10 µM.
Assay [2] concerns the target Receptor tyrosine-protein kinase erbB-2 (Homo sapiens) (UniProt P04626). The assay is described as above. The settings on record: 18-24 h, at 10 µM, stronger effect = lower value.
A short description of assay [3]: reduced viability of SK-BR-3 breast cancer cells – cell-based, 24 h, human, pilot screen (AID 572;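 active = viability at or below 10% of carrier control in both of two separate runs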;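 also: compound exposure lasted between 18 and 24 h rather than exactly 24 h; 100% = carrier-treated control wells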). The settings on record: SK-BR-3 viability, CellTiter-Glo luminescence, at 10 µM, stronger effect = lower value. In general terms: Cellular ATP, detected with luciferase, serves as a proxy for viable cell number.
Assay [4] can be described thus: HUVEC growth inhibition – cell-based, human, primary screen (AID 575;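 active = viability at or below 30% in both replicate assays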;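 also: 100% = median of untreated cell wells with 0.1% DMSO on each plate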). The settings on record: HUVEC proliferation, CellTiter-Glo luminescence, 72 h; at 10 µM; stronger effect = lower value. Summed up: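 Test system: primary human umbilical vein endothelial cells; medium: endothelial basal medium with 2% FBS plus growth supplements; dosing: 10 µM compound only; times: 72 h treatment at 37 °C; signal: CTG luminescence; read-out: % viability relative to median vehicle-well signal on each plate; control set: vehicle and MePR control wells; plate: 384-well, collagen-coated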

The nature of assay [5]: H69AR cell proliferation blockers – human, duplicate replicates, primary screen (AID 580;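 active = viability at or under a set limit in both replicates, limit being median viability minus 3 SD, cut at about 48% in these data, passing the limit was not always enough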;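 also: 100% = mean luminescence of untreated wells and 0% = no signal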). The settings on record: H69AR lung tumor cells viability, ATP luminescence, 72 h; at 10 µM; stronger effect = lower value.
Assay [6] can be described thus: MRP1 drug-resistance reversers in H69AR cells – cell-based, doxorubicin co-treatment, pilot screen (AID 601). The settings on record: CellTiter-Glo, 72 h, at 10 µM; for differential viability (reversal): stronger effect = higher value.
Assay [7] can be described thus: yeast transport mutant growth inhibition pilot in 384-well plates, post-Golgi transport modulator project (AID 636; in the data active = inhibition above about 31%). The settings on record: absorbance 615 nm, about 18 h, stronger effect = higher value.
The nature of assay [8]: growth suppression of yeast trafficking mutant, preliminary HTS, modulators of trafficking downstream of Golgi apparatus project, 1536-format plate, OD 615 nm (AID 637; in the data active = inhibition above about 30%). As to conditions: yeast transport mutant growth, absorbance 615 nm, 18 h; stronger effect = higher value.
[9] abbreviates: H69AR cells + 2 uM doxorubicin, measured here: viability with 2 uM doxorubicin, stronger effect = lower value.
Setting [10] is: H69AR cells, compound alone cytotoxicity.

SMILES strings stand for the structures. Calls of active or inactive are those of the source.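 The calls were made as follows, unless noted: active = viability loss from added drug above about 55%, and viability with drug at most 40%, in both replicates (limit read from the data, passing the limit was not always enough); inconclusive = both conditions met in only one replicate; inactive = neither replicate meets both conditions.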

Sequence of Receptor tyrosine-protein kinase erbB-2 (Homo sapiens) (P04626 whole entry, looked up): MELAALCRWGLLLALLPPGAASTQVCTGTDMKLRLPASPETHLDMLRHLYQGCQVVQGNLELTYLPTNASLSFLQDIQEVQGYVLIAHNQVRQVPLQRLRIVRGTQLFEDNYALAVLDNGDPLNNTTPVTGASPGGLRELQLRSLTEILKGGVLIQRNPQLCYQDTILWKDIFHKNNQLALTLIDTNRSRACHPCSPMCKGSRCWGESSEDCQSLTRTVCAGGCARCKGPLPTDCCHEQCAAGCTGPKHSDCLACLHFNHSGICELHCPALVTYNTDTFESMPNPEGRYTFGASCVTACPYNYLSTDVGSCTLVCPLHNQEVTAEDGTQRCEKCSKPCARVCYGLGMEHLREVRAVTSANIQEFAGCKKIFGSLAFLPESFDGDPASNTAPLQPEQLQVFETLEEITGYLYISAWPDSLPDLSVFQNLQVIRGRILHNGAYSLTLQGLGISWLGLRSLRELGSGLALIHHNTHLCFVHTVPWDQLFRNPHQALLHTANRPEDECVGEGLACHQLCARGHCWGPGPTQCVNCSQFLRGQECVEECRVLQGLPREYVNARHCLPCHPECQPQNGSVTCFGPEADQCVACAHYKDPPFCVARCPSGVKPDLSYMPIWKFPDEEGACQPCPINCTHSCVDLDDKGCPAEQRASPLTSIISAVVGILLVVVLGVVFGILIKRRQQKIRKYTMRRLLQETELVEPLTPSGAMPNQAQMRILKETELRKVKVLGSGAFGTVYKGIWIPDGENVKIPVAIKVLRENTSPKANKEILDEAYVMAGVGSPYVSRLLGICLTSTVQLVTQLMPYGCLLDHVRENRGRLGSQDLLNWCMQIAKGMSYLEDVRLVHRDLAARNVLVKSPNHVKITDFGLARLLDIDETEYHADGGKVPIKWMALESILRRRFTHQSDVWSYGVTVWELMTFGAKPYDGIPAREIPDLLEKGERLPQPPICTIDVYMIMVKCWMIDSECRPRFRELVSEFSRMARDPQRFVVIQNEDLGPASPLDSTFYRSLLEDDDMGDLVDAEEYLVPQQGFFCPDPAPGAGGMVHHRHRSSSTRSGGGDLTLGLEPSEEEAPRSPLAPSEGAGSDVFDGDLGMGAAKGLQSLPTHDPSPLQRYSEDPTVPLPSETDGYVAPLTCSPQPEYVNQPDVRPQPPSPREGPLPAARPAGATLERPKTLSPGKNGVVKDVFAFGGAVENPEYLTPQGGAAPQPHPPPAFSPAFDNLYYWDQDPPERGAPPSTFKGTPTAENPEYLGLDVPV

The viability is a read-out of living cells in per cent, often relative to untreated cells. The inhibition is the relative decrease from the control value, in per cent. As for `COc1cc2[nH]c(=O)c(C(=O)NCCCN3CCCCC3)c(O)c2cc1OC`, the viability in assay [1] was 99.5%; in assay [3] it was 99.5% (inactive); in assay [4] it was 99.5% (inactive); in assay [5], 98.7% (inactive); in assay [6] (setting [9]), 91.1%; in assay [6] (setting [10]), 98.7%. Moreover, the Her2 level in assay [2] is 99% (inactive). The differential viability (reversal) in assay [6] (H69AR cells + 2 uM doxorubicin) was 7.58% (inactive). Besides, the inhibition in assay [7] was -6.35% (inactive); in assay [8] it was 1.11% (inactive).

`CCCCC(=O)NCCc1cc2ccc(OC)cc2[nH]c1=O`: the viability in assay [1] is 91.5%; in assay [3], 91.5% (inactive); in assay [4], 102% (inactive); in assay [5], 103% (inactive); in assay [6] (setting [9]), 95.4%; in assay [6] (setting [10]), 103%. Also, in assay [2], the Her2 level was 85.5% (inactive). The differential viability (reversal) in assay [6] (H69AR cells + 2 uM doxorubicin) is 7.54% (inactive). Moreover, the inhibition in assay [7] was -7.95% (inactive); in assay [8], -3.33% (inactive).

For the molecule `COC(=O)Nc1sc2c(c1C(=O)N1CCOCC1)CCC(C)C2` (stereo not given), the viability in assay [1] is 89.5%; in assay [3], 89.5% (inactive); in assay [4] it was 79.7% (inactive); in assay [5], 93.9% (inactive); in assay [6] (setting [9]), 95.6%; in assay [6] (setting [10]) it was 93.9%. In assay [2], the Her2 level was 88.5% (inactive). In assay [6] (H69AR cells + 2 uM doxorubicin), the differential viability (reversal) is -1.66% (inactive). Further, the inhibition in assay [7] was -2.89% (inactive); in assay [8] it was 26% (inactive).

Turning to `O=C(O)CCNc1ccc2c(c1)OCCO2`, the viability in assay [1] was 97.5%; in assay [3] it was 97.5% (inactive); in assay [4], 109% (inactive); in assay [5], 86.9% (inactive); in assay [6] (setting [9]) it was 79.6%; in assay [6] (setting [10]), 86.9%. The Her2 level in assay [2] was 86.5% (inactive). Also, the differential viability (reversal) in assay [6] (H69AR cells + 2 uM doxorubicin) is 7.24% (inactive). In addition, the results for the inhibition in assay [7] and in assay [8] were -5.14% (inactive) and -2.67% (inactive), respectively.

Turning to `COc1ccccc1-c1nc(C#N)c(N2CCN(c3ccccc3)CC2)o1`, the viability in assay [1] was 104%; in assay [3] it was 104% (inactive); in assay [4] it was 70.4% (inactive); in assay [5], 89.8% (inactive); in assay [6] (setting [9]), 79.6%; in assay [6] (setting [10]), 89.8%. For the same molecule, in assay [2], the Her2 level was 79.5% (inactive). In addition, the differential viability (reversal) in assay [6] (H69AR cells + 2 uM doxorubicin) is 10.2% (inactive). For the same molecule, the inhibition in assay [7] is -3.68% (inactive); in assay [8], 3.65% (inactive).

On to `O=C(COc1ccccc1)Nc1nc2ccccc2[nH]1`, for which the viability in assay [1] is 91.5%; in assay [3], 91.5% (inactive); in assay [4] it was 92.5% (inactive); in assay [5] it was 91.5% (inactive); in assay [6] (setting [9]), 85.6%; in assay [6] (setting [10]), 91.5%. Besides, the Her2 level in assay [2] is 93% (inactive). For the same molecule, the differential viability (reversal) in assay [6] (H69AR cells + 2 uM doxorubicin) is 5.92% (inactive). The inhibition is -1.04% (inactive) in assay [7] and -3.93% (inactive) in assay [8].

Take `CCn1cc(C2=NCC(C)O2)c2ccccc21` (stereo not given): the viability in assay [1] was 96.5%; in assay [3], 96.5% (inactive); in assay [4] it was 74.8% (inactive); in assay [5] it was 93.5% (inactive); in assay [6] (setting [9]), 90.3%; in assay [6] (setting [10]) it was 93.5%. In addition, the Her2 level in assay [2] was 83% (inactive). Also, the differential viability (reversal) in assay [6] (H69AR cells + 2 uM doxorubicin) was 3.18% (inactive). For the same molecule, the inhibition in assay [7] is -5.54% (inactive); in assay [8] it was -0.32% (inactive).

For the molecule `CCOC(=O)N1CCN(C(=O)c2ccc3c(SCC(=O)O)c4c(nc3c2)CCCC4)CC1`, the viability in assay [1] was 95.5%; in assay [3], 95.5% (inactive); in assay [4], 93.8% (inactive); in assay [5], 100% (inactive); in assay [6] (setting [9]), 93.9%; in assay [6] (setting [10]), 100%. In addition, the Her2 level in assay [2] was 92.5% (inactive). Further, in assay [6] (H69AR cells + 2 uM doxorubicin), the differential viability (reversal) was 6.52% (inactive). Moreover, the inhibition in assay [7] is 0.13% (inactive); in assay [8] it was 22.3% (inactive).

With `COCCNc1nc(SCC(=O)N2CCN(c3ccccc3)CC2)nc2ccccc12`, the viability was 72% in assay [1]; 72% (inactive) in assay [3]; 84.4% (inactive) in assay [4]; 84.3% (inactive) in assay [5]; 73.9% in assay [6] (setting [9]); 84.3% in assay [6] (setting [10]). Besides, the Her2 level in assay [2] is 81.5% (inactive). Also, in assay [6] (H69AR cells + 2 uM doxorubicin), the differential viability (reversal) was 10.4% (inactive). In addition, the values for the inhibition in assay [7] and in assay [8] were -7.6% (inactive) and -1.48% (inactive), respectively.

As to `CCOC(=O)N1CCN(S(=O)(=O)c2cc(Cl)ccc2Cl)CC1`, the viability is 106% in assay [1]; 106% (inactive) in assay [3]; 90.7% (inactive) in assay [4]; 85% (inactive) in assay [5]; 83% in assay [6] (setting [9]); 85% in assay [6] (setting [10]). For the same molecule, the Her2 level in assay [2] is 94.5% (inactive). Further, the differential viability (reversal) in assay [6] (H69AR cells + 2 uM doxorubicin) is 2.05% (inactive). In addition, the figures for the inhibition in assay [7] and in assay [8] were -3.38% (inactive) and -0.32% (inactive), respectively.

Turning to `CCc1ccccc1NC(=O)CCc1nc(-c2ccc(C)cc2)no1`, the viability in assay [1] was 95%; in assay [3], 95% (inactive); in assay [4], 83% (inactive); in assay [5], 99.3% (inactive); in assay [6] (setting [9]), 96.2%; in assay [6] (setting [10]), 99.3%. In assay [2], the Her2 level was 71.5% (inactive). The differential viability (reversal) in assay [6] (H69AR cells + 2 uM doxorubicin) is 3.1% (inactive). For the same molecule, the results for the inhibition in assay [7] and in assay [8] were -4.61% (inactive) and -3.67% (inactive), respectively.

On to `CCOC(=O)C(NC(=O)Nc1ccccc1)(OCC)C(F)(F)F` (stereo not given), for which the viability in assay [1] was 114%; in assay [3], 114% (inactive); in assay [4], 84.5% (inactive); in assay [5] it was 93.3% (inactive); in assay [6] (setting [9]), 86.5%; in assay [6] (setting [10]), 93.3%. Besides, the Her2 level in assay [2] is 98% (inactive). Moreover, the differential viability (reversal) in assay [6] (H69AR cells + 2 uM doxorubicin) is 6.82% (inactive). Moreover, the inhibition was -0.26% (inactive) in assay [7] and 12.1% (inactive) in assay [8].

Take `CC(=O)c1c(C)[nH]c(C(=O)Nc2ccc3c(c2)OCCO3)c1C`: the viability in assay [1] is 102%; in assay [3], 102% (inactive); in assay [4], 86.1% (inactive); in assay [5], 92.9% (inactive); in assay [6] (setting [9]), 74.8%; in assay [6] (setting [10]) it was 92.9%. Further, the Her2 level in assay [2] was 92% (inactive). The differential viability (reversal) in assay [6] (H69AR cells + 2 uM doxorubicin) is 18.1% (inactive). The results for the inhibition in assay [7] and in assay [8] were -0.26% (inactive) and 2.42% (inactive), respectively.

`O=C(CCN1C(=O)COc2ccccc21)N1CCN(c2ccccn2)CC1`: the viability in assay [1] was 130%; in assay [3], 130% (inactive); in assay [4], 114% (inactive); in assay [5], 106% (inactive); in assay [6] (setting [9]) it was 78.6%; in assay [6] (setting [10]) it was 106%. Moreover, the Her2 level in assay [2] is 96.5% (inactive). In addition, the differential viability (reversal) in assay [6] (H69AR cells + 2 uM doxorubicin) is 27.7% (inactive). Also, the inhibition is -2.08% (inactive) in assay [7] and 3.33% (inactive) in assay [8].

Values taken from PubChem BioAssay.
